pEC50: −log10 of the molar value. In brackets after ≈: the same amount, converted by molar mass. Activity calls are given as the source filed them. No cut-off for these calls is given here.
Legend:
[1] = tested on: Trypanosoma cruzi; assay: Antitrypanosomal activity against Trypanosoma cruzi Tulahuen trypomastigote forms infected in mouse L929 cells assessed as reduction in infection level at 10 to 12 uM after 96 hrs by beta-galactosidase reporter gene assay relative to control; format: functional; design: scale not given: the % may be the effect or the level left
How it was run: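 L929 cells infected 2 h with tissue culture-derived β-galactosidase-expressing Tulahuen trypomastigotes at 10:1 parasite/host cell ratio, rinsed, and held 48 h at 37℃. Single fixed concentration (10-12 µM) then applied, 96 h. Absorbance read at 570 nm; growth inhibition expressed relative to untreated cells. DMSO not above 0.6 %.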

[2] = tested on: Trypanosoma cruzi; assay: Trypanocidal activity against Trypanosoma cruzi Sylvio X10/7 intracellular amastigotes forms measured every 24 hrs for 96 hrs by time-kill assay; format: functional
[3] = tested on: Trypanosoma cruzi; assay: Trypanocidal activity against Trypanosoma cruzi Sylvio X10/7 intracellular amastigotes forms assessed as inhibition of maximum parasite growth measured every 24 hrs for 96 hrs by time-kill assay relative to control; format: functional
[4] = tested on: Trypanosoma cruzi; assay: Antitrypanosomal activity against Trypanosoma cruzi Tulahuen trypomastigote forms infected in mouse L929 cells assessed as reduction in parasite load after 96 hrs by beta-galactosidase reporter gene assay; format: functional, organism-based; conditions: L929, 96 h
How it was run: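 L929 cells infected 2 h with tissue culture-derived Tulahuen β-galactosidase trypomastigotes (10:1 parasite/host cell), rinsed with saline, and left 48 h at 37℃. Increasing non-toxic concentrations applied for 96 h. Absorbance read at 570 nm, % growth inhibition versus untreated cells, EC50 derived; mean ± SD. DMSO not above 0.6 %.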

[5] = Cytotoxicity against mouse L929 cells assessed as reduction in cell viability after 96 hrs by light microscopic analysis; format: cell-based; conditions: read-out: LC50
How it was run: (§1)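 L929 fibroblasts (4x10^3 cells/well) in RPMI 1640 with 10% FBS, incubated at 37°C with increasing concentrations for 96 h. Viability was read with AlamarBlue (6 h incubation, absorbance at 600 nm) and confirmed by light microscopy.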

[6] = Cytotoxicity against mouse L929 cells assessed as reduction in cell viability after 96 hrs by Alamarblue assay; format: cell-based; conditions: read-out: LC50; how it was run: as §1
[7] = Selectivity index, ratio of LC50 for mouse L929 cells by light microscopic analysis to EC50 for Trypanosoma cruzi Tulahuen trypomastigote forms; format: toxicity; conditions: read-out: Selectivity Index
[8] = Selectivity index, ratio of LC50 for mouse L929 cells by Alamarblue assay to EC50 for Trypanosoma cruzi Tulahuen trypomastigote forms; format: toxicity; conditions: read-out: Selectivity Index
[9] = tested on: Trypanosoma cruzi; assay: Antitrypanosomal activity against bloodstream trypomastigote stage of Trypanosoma cruzi Y measured after 2 hrs by light microscopic analysis; format: functional, organism-based
How it was run: (§2)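 Y strain bloodstream trypomastigotes from heart puncture of infected mice, at 5x10⁶/mL in RPMI 1640 with 5% FBS. Incubated at 37℃ with 0–50 µM for 2 or 24 h. […] Mean ± SD.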

[10] = tested on: Trypanosoma cruzi; assay: Antitrypanosomal activity against bloodstream trypomastigote stage of Trypanosoma cruzi Y measured after 24 hrs by light microscopic analysis; format: functional, organism-based; how it was run: as §2
[11] = Cytotoxicity against Swiss Webster mouse cardiac cells assessed as reduction in cell viability after 24 hrs by light microscopic analysis; format: cell-based, Cardiac Muscle Cell; conditions: read-out: LC50
How it was run: (§3)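 Primary cardiac cells from Swiss Webster mouse embryos, cultured at 37°C in DMEM with 5% FBS, CaCl2, glutamine and chick embryo extract. Uninfected cultures were exposed to increasing concentrations for 24 h. Viability was read with PrestoBlue (5 h incubation, absorbance at 570 nm) and checked by light microscopy for morphology.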

[12] = Cytotoxicity against Swiss Webster mouse cardiac cells assessed as reduction in cell viability after 24 hrs by prestoblue assay; format: cell-based, Cardiac Muscle Cell; conditions: read-out: LC50; how it was run: as §3
[13] = Selectivity index, ratio of LC50 for Swiss Webster mouse cardiac cells by light microscopic analysis to EC50 for bloodstream trypomastigote stage of Trypanosoma cruzi Y measured after 24 hrs; format: toxicity; conditions: read-out: Selectivity Index
How it was run: (§4)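 The ratio is cardiac-cell LC50 (24 h) over the 24 h EC50 against Y-strain bloodstream trypomastigotes. Trypomastigotes (5x10^6/mL) were exposed to 0-50 µM at 37°C in RPMI with 5% FBS. Surviving parasites were counted in a Neubauer chamber, and the EC50 is the concentration halving the parasite number.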

[14] = Selectivity index, ratio of LC50 for Swiss Webster mouse cardiac cells by prestoblue assay to EC50 for bloodstream trypomastigote stage of Trypanosoma cruzi Y measured after 24 hrs; format: toxicity; conditions: read-out: Selectivity Index; how it was run: as §4
[15] = tested on: Trypanosoma cruzi; assay: Antitrypanosomal activity against bloodstream trypomastigote stage of Trypanosoma cruzi Y infected in Swiss Webster mouse assessed as reduction in parasitemia at 5 mg/kg, ip administered daily on day 5 to 9 post infection relative to control; format: functional
How it was run: (§5)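 Male Swiss Webster mice (18–20 g) infected i.p. with 10^4 Y strain bloodstream trypomastigotes. Treatment given days 5–9 post infection: test compound i.p. 5–20 mg/kg/day (0.1 mL, DMSO then 20% Trappsol) or Bz 100 mg/kg/day p.o. (3% Tween 80 in water). Controls infected, vehicle only. Parasitemia counted by Pizzi-Brener in 5 µL tail blood; mortality checked daily to 30 days post treatment.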

[16] = tested on: Trypanosoma cruzi; assay: Antitrypanosomal activity against bloodstream trypomastigote stage of Trypanosoma cruzi Y infected in Swiss Webster mouse assessed as reduction in parasitemia at 10 mg/kg, ip administered daily on day 5 to 9 post infection relative to control; format: functional; how it was run: as §5
[17] = tested on: Trypanosoma cruzi; assay: Antitrypanosomal activity against bloodstream trypomastigote stage of Trypanosoma cruzi Y infected in Swiss Webster mouse assessed as reduction in parasitemia at 20 mg/kg, ip administered daily on day 5 to 9 post infection relative to control; format: functional; how it was run: as §5
[18] = tested on: Trypanosoma cruzi; assay: Antitrypanosomal activity against bloodstream trypomastigote stage of Trypanosoma cruzi Y infected in Swiss Webster mouse assessed as increase in mouse survival at 5 to 20 mg/kg, ip administered daily on day 5 to 9 measured daily until 30 days post dose relative to control; format: functional, organism-based; how it was run: as §5
[19] = molecular target: Sterol 14-alpha demethylase (Trypanosoma cruzi (strain CL Brener)) (UniProt Q7Z1V1); assay: Inhibition of recombinant Trypanosoma cruzi Tulahuen CYP51 expressed in Escherichia coli JM109 cell membranes assessed as residual activity at 0.0005 uM by fluorescence based analysis (reference value: 100%)
Sterol 14-alpha demethylase (Trypanosoma cruzi (strain CL Brener)), sequence (Q7Z1V1 whole entry, looked up): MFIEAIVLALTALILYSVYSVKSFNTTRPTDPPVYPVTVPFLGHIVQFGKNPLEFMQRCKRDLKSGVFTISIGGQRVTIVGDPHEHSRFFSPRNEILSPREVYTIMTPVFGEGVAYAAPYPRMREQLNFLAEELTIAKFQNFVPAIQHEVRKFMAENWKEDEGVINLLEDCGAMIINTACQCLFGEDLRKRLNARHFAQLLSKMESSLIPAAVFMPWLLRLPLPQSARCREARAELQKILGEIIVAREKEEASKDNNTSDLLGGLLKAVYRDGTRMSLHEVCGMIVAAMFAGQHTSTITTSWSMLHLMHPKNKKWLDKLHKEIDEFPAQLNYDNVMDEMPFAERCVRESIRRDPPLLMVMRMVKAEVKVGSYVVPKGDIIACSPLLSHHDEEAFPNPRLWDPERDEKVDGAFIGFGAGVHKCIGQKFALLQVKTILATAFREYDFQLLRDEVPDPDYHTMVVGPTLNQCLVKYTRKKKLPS
How it was run: (§6)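 Fluorescence-based functional assay using recombinant T. cruzi (Tulahuen) CYP51. […] Residual activity was measured across a concentration series and fitted to a curve to give the IC50.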

[20] = molecular target: Sterol 14-alpha demethylase (Trypanosoma cruzi (strain CL Brener)) (UniProt Q7Z1V1); assay: Inhibition of recombinant Trypanosoma cruzi Tulahuen CYP51 expressed in Escherichia coli JM109 cell membranes assessed as residual activity at 0.00165 uM by fluorescence based analysis (reference value: 100%); how it was run: as §6
[21] = molecular target: Sterol 14-alpha demethylase (Trypanosoma cruzi (strain CL Brener)) (UniProt Q7Z1V1); assay: Inhibition of recombinant Trypanosoma cruzi Tulahuen CYP51 expressed in Escherichia coli JM109 cell membranes assessed as residual activity at 0.005 uM by fluorescence based analysis (reference value: 100%); how it was run: as §6
[22] = molecular target: Sterol 14-alpha demethylase (Trypanosoma cruzi (strain CL Brener)) (UniProt Q7Z1V1); assay: Inhibition of recombinant Trypanosoma cruzi Tulahuen CYP51 expressed in Escherichia coli JM109 cell membranes assessed as residual activity at 0.0165 uM by fluorescence based analysis (reference value: 100%); how it was run: as §6
[23] = molecular target: Sterol 14-alpha demethylase (Trypanosoma cruzi (strain CL Brener)) (UniProt Q7Z1V1); assay: Inhibition of recombinant Trypanosoma cruzi Tulahuen CYP51 expressed in Escherichia coli JM109 cell membranes assessed as residual activity at 0.05 uM by fluorescence based analysis (reference value: 100%); how it was run: as §6
[24] = molecular target: Sterol 14-alpha demethylase (Trypanosoma cruzi (strain CL Brener)) (UniProt Q7Z1V1); assay: Inhibition of recombinant Trypanosoma cruzi Tulahuen CYP51 expressed in Escherichia coli JM109 cell membranes assessed as residual activity at 0.17 uM by fluorescence based analysis (reference value: 100%); how it was run: as §6
[25] = molecular target: Sterol 14-alpha demethylase (Trypanosoma cruzi (strain CL Brener)) (UniProt Q7Z1V1); assay: Inhibition of recombinant Trypanosoma cruzi Tulahuen CYP51 expressed in Escherichia coli JM109 cell membranes assessed as residual activity at 0.5 uM by fluorescence based analysis (reference value: 100%); how it was run: as §6

## Cc1n[nH]c2c1[C@@H](c1ccc(OC(C)C)cc1)S[C@@H](C)C(=O)N2
[1]
  Activity: 0%

## Cc1n[nH]c2c1[C@@H](c1ccc(OCc3ccc(F)cc3)cc1)S[C@@H](C)C(=O)N2
[1]
  Activity: 32.42%

## CC1CS(=O)(=O)CCN1/N=C/c1ccc([N+](=O)[O-])o1 (stereo unspecified) [NIFURTIMOX]
[2]
  MIC: 5 µM (≈ 1.44 µg/mL)
[3]
  Imax: 103%

## COc1cc([C@H]2S[C@@H](C)C(=O)Nc3[nH]nc(C)c32)ccc1OCc1ccc(Cl)cc1
[4]
  pEC50: 4.96
[1]
  Activity: 53.94%
[5]
  CC50 at 96 h: 50.6 µM
[6]
  CC50 at 96 h: 50.6 µM
[7]
  selectivity ratio: 4.7
[8]
  selectivity ratio: 4.7
[9]
  pEC50: < 4.30
[10]
  pEC50: 4.40

## COc1cc([C@H]2S[C@@H](C)C(=O)Nc3[nH]nc(C)c32)ccc1OCc1ccccc1Cl
[1]
  Activity: 27.88%

## Cc1ccc(COc2ccc([C@H]3S[C@@H](C)C(=O)Nc4[nH]nc(C)c43)cc2)cc1
[1]
  Activity: 0%

## COc1cc([C@H]2S[C@@H](C)C(=O)Nc3[nH]nc(C)c32)ccc1OCc1cccc(C)c1
[1]
  Activity: 25.05%

## Cc1n[nH]c2c1[C@@H](c1ccc(OCc3cccc(F)c3)cc1)S[C@@H](C)C(=O)N2
[4]
  pEC50: 5.27
[1]
  Activity: 70.68%
[5]
  CC50 at 96 h: 103 µM
[6]
  CC50 at 96 h: 103 µM
[7]
  selectivity ratio: 19.4
[8]
  selectivity ratio: 19.4
[9]
  pEC50: < 4.30
[10]
  pEC50: 4.33
[11]
  CC50 at 24 h: 94 µM
[12]
  CC50 at 24 h: 94 µM
[13]
  selectivity ratio at 24 h: 3.71
[14]
  selectivity ratio at 24 h: 3.71

## Cc1cccc(COc2ccc([C@H]3S[C@@H](C)C(=O)Nc4[nH]nc(C)c43)cc2)c1
[4]
  pEC50: 5.57
[1]
  Activity: 89.25%
[5]
  CC50 at 96 h: 98.9 µM
[6]
  CC50 at 96 h: 98.9 µM
[7]
  selectivity ratio: 36.6
[8]
  selectivity ratio: 36.6
[9]
  pEC50: < 4.30
[10]
  pEC50: 4.69
[11]
  CC50 at 24 h: 66 µM
[12]
  CC50 at 24 h: 66 µM
[13]
  selectivity ratio at 24 h: 3.2
[14]
  selectivity ratio at 24 h: 3.2
[15]
  Activity: inactive
[16]
  Activity: inactive
[17]
  Activity: inactive
[18]
  Activity: inactive

## Cc1n[nH]c2c1[C@@H](c1ccc(OCc3ccccc3F)cc1)S[C@@H](C)C(=O)N2
[4]
  pEC50: 5.28
[1]
  Activity: 63.64%
[5]
  CC50 at 96 h: > 200 µM
[6]
  CC50 at 96 h: > 200 µM
[7]
  selectivity ratio: > 38
[8]
  selectivity ratio: > 38
[9]
  pEC50: < 4.30
[10]
  pEC50: < 4.30
[11]
  CC50 at 24 h: > 200 µM
[12]
  CC50 at 24 h: > 200 µM
[13]
  selectivity ratio at 24 h: > 4
[14]
  selectivity ratio at 24 h: > 4

## C=CCOc1ccc([C@H]2S[C@@H](C)C(=O)Nc3[nH]nc(C)c32)cc1
[1]
  Activity: 0%

## COc1cc([C@H]2S[C@@H](C)C(=O)Nc3[nH]nc(C)c32)ccc1OCc1ccc(C)cc1
[1]
  Activity: 1.98%

## COc1cc([C@H]2S[C@@H](C)C(=O)Nc3[nH]nc(C)c32)ccc1OCc1cccc(Cl)c1
[1]
  Activity: 39.94%

## Cc1n[nH]c2c1[C@@H](c1ccc(OCc3ccc(Cl)cc3)cc1)S[C@@H](C)C(=O)N2
[1]
  Activity: 14.88%

## COc1cc([C@H]2S[C@@H](C)C(=O)Nc3[nH]nc(C)c32)ccc1OCc1ccccc1
[1]
  Activity: 12.02%

## COc1cc([C@H]2S[C@@H](C)C(=O)Nc3[nH]nc(C)c32)ccc1OCc1ccccc1C
[1]
  Activity: 16.43%

## CC[C@@H]([C@H](C)O)n1ncn(-c2ccc(N3CCN(c4ccc(OC[C@@H]5CO[C@@](Cn6cncn6)(c6ccc(F)cc6F)C5)cc4)CC3)cc2)c1=O
[19]
  Activity: 100%
[20]
  Activity: 98.4%
[21]
  Activity: 92.8%
[22]
  Activity: 71.9%
[23]
  Activity: 32%
[24]
  Activity: 0%
[25]
  Activity: 0%

## CCCOc1ccc([C@H]2S[C@@H](C)C(=O)Nc3[nH]nc(C)c32)cc1
[1]
  Activity: 0%

## Cc1ccccc1COc1ccc([C@H]2S[C@@H](C)C(=O)Nc3[nH]nc(C)c32)cc1
[4]
  pEC50: 5.66
[1]
  Activity: 69.14%
[5]
  CC50 at 96 h: 111 µM
[6]
  CC50 at 96 h: 111 µM
[7]
  selectivity ratio: 50.4
[8]
  selectivity ratio: 50.4
[9]
  pEC50: < 4.30
[10]
  pEC50: 4.41
[11]
  CC50 at 24 h: > 200 µM
[12]
  CC50 at 24 h: > 200 µM
[13]
  selectivity ratio at 24 h: > 5.2
[14]
  selectivity ratio at 24 h: > 5.2

Source: ChEMBL document CHEMBL4196064, “Identification of Pyrazolo[3,4-e][1,4]thiazepin based CYP51 inhibitors as potential Chagas disease therapeutic alternative: In vitro and in vivo evaluation, binding mode prediction and SAR exploration” (Eur J Med Chem, 2018)
